Key:
Cholinesterase = Cholinesterase (Equus caballus, UniProt P81908); test: Inhibition of equine serum BChE using butyrylthiocholine iodide as substrate preincubated for 20mins before the addition of substrate by Ellman's method
[1] = target: Acetylcholinesterase (Electrophorus electricus) (UniProt O42275); test: Mixed type inhibition of Electrophorus electricus AChE by Lineweaver-Burk plot analysis
Outline: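 Ellman kinetics at 30 °C in pH 8.0 Tris-HCl with DTNB. Enzyme plus inhibitor (3 concentrations and a water blank) was preincubated for 20 min, then ATChI was added at 0.9375, 0.625, 0.325 or 0.1875 mM. A415 was read every minute for 30 min, in triplicate. Mode, Ki and Ki' came from Lineweaver-Burk, Dixon and Cornish-Bowden plots.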

Acetylcholinesterase = Acetylcholinesterase (Electrophorus electricus, UniProt O42275); test: Inhibition of Electrophorus electricus AChE using acetylthiocholine iodide as substrate preincubated for 20mins before the addition of substrate by Ellman's method
Chain of Acetylcholinesterase (O42275 whole entry): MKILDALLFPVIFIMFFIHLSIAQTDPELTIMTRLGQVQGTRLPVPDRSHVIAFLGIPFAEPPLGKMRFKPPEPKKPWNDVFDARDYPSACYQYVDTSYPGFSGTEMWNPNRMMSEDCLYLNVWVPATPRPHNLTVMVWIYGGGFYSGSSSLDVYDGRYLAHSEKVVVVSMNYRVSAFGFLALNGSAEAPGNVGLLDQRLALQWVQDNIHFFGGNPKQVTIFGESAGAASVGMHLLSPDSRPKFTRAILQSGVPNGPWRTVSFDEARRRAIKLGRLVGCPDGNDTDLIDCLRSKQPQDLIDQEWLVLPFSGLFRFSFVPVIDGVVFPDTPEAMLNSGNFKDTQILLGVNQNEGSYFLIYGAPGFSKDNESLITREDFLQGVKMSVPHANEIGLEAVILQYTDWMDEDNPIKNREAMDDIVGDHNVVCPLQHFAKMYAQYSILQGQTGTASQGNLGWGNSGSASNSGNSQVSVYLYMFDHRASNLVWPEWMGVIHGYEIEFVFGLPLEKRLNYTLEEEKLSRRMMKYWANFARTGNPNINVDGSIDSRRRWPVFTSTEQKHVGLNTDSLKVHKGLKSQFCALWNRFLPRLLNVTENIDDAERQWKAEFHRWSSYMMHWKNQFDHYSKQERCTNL

Chain of Cholinesterase (P81908 whole entry): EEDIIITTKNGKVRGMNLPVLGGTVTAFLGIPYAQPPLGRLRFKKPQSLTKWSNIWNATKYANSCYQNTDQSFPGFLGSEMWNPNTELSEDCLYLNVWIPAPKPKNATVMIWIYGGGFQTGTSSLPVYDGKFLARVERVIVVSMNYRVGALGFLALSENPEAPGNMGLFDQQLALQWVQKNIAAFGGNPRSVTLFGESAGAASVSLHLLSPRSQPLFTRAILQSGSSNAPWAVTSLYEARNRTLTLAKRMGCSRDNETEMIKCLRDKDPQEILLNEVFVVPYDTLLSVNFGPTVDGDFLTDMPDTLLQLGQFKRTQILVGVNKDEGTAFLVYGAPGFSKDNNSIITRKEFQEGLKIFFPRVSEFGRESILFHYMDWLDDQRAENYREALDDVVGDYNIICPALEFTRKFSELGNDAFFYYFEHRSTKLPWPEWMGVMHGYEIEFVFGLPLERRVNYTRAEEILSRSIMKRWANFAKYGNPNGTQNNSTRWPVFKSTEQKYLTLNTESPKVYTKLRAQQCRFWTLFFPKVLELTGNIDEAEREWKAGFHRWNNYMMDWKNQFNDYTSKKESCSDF
Chain of Acetylcholinesterase (Electrophorus electricus) (O42275 24-633 limits assumed): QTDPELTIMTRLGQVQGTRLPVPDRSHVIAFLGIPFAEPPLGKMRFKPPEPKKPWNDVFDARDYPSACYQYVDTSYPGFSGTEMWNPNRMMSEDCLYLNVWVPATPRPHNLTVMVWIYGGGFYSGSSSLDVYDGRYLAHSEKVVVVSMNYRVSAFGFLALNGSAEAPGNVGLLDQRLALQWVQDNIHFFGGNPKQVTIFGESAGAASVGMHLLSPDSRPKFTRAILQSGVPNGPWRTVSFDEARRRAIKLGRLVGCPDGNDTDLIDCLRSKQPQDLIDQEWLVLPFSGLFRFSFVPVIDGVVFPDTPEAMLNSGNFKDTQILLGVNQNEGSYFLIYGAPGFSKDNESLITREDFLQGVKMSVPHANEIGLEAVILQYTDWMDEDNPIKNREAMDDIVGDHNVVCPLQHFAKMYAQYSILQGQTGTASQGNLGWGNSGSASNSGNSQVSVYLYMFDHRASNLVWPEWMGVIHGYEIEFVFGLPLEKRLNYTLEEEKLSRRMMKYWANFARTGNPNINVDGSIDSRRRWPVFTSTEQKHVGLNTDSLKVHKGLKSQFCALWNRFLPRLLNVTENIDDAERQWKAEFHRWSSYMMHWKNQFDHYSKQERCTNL

Compound | Ki (Cholinesterase; read-out: Ki) | Kiuc [1] | IC50 (Acetylcholinesterase) | Ki (Acetylcholinesterase; read-out: Ki) | IC50 (Cholinesterase) | Ki (Cholinesterase) | Ki (Acetylcholinesterase)
C#CCCOC(=O)[C@]12CCC(C)(C)C[C@H]1C1=CC[C@@H]3[C@@]4(C)C[C@@H](O)[C@H](O)C(C)(C)[C@@H]4CC[C@@]3(C)[C@]1(C)CC2 | > 20 µM | 32.5 µM | 11.7 µM | 6.76 µM |  |  | 
COc1ccc(COC(=O)[C@]23CCC(C)(C)C[C@H]2C2=CC[C@@H]4[C@@]5(C)C[C@@H](O)[C@H](O)C(C)(C)[C@@H]5CC[C@@]4(C)[C@]2(C)CC3)cc1 | > 100 µM | 69.6 µM |  | 6.49 µM |  |  | 
CC1(C)CC[C@]2(C(=O)OCc3ccccc3)CC[C@]3(C)C(=CC[C@@H]4[C@@]5(C)C[C@@H](O)[C@H](O)C(C)(C)[C@@H]5CC[C@]43C)[C@@H]2C1 [BENZYL MASLINATE] | > 14 µM |  |  | > 14 µM |  |  | 
CC(=O)O[C@H]1C[C@]2(C)[C@H]3CC=C4[C@@H]5CC(C)(C)CC[C@]5(C(=O)O)CC[C@@]4(C)[C@]3(C)CC[C@H]2C(C)(C)[C@H]1OC(C)=O | > 20 µM |  |  | > 20 µM |  |  | 
CC1(C)CC[C@]2(C(=O)O)CC[C@]3(C)C(=CC[C@@H]4[C@@]5(C)C[C@H](OC(=O)CCl)[C@H](OC(=O)CCl)C(C)(C)[C@@H]5CC[C@]43C)[C@@H]2C1 |  | 9.36 µM | 6.6 µM | 6.85 µM |  |  | 
CC(=O)O[C@@H]1C[C@]2(C)[C@H]3CC=C4[C@@H]5CC(C)(C)CC[C@]5(C(=O)O)CC[C@@]4(C)[C@]3(C)CC[C@H]2C(C)(C)[C@H]1OC(C)=O | > 10 µM |  |  | > 10 µM |  |  | 
CC1(C)CC[C@]2(C(N)=O)CC[C@]3(C)C(=CC[C@@H]4[C@@]5(C)C[C@@H](O)[C@H](O)C(C)(C)[C@@H]5CC[C@]43C)[C@@H]2C1 | 18.1 µM |  |  | > 20 µM | 34.1 µM |  | 
CC1(C)CC[C@]2(C(=O)OCc3ccc(Br)cc3)CC[C@]3(C)C(=CC[C@@H]4[C@@]5(C)C[C@@H](O)[C@H](O)C(C)(C)[C@@H]5CC[C@]43C)[C@@H]2C1 | > 20 µM |  |  | > 20 µM |  |  | 
CCNC(=O)[C@]12CCC(C)(C)C[C@H]1C1=CC[C@@H]3[C@@]4(C)C[C@@H](O)[C@H](O)C(C)(C)[C@@H]4CC[C@@]3(C)[C@]1(C)CC2 | > 20 µM |  |  | > 20 µM |  |  | 
C=CCNC(=O)[C@]12CCC(C)(C)C[C@H]1C1=CC[C@@H]3[C@@]4(C)C[C@@H](O)[C@H](O)C(C)(C)[C@@H]4CC[C@@]3(C)[C@]1(C)CC2 | > 20 µM |  |  | > 20 µM |  |  | 
CCCCCCCCCCCCCCCCCCOC(=O)[C@]12CCC(C)(C)C[C@H]1C1=CC[C@@H]3[C@@]4(C)C[C@@H](O)[C@H](O)C(C)(C)[C@@H]4CC[C@@]3(C)[C@]1(C)CC2 |  |  |  |  |  | ND(Insoluble) | ND(Insoluble)
C#CCNC(=O)[C@]12CCC(C)(C)C[C@H]1C1=CC[C@@H]3[C@@]4(C)C[C@@H](O)[C@H](O)C(C)(C)[C@@H]4CC[C@@]3(C)[C@]1(C)CC2 | > 20 µM |  |  | > 20 µM |  |  | 
CC1(C)CC[C@]2(C(=O)O)CC[C@]3(C)C(=CC[C@@H]4[C@@]5(C)C[C@@H](OC(=O)CCl)[C@H](OC(=O)CCl)C(C)(C)[C@@H]5CC[C@]43C)[C@@H]2C1 |  | 19.8 µM | 15.1 µM | 13.1 µM |  |  | 
COC(=O)[C@]12CCC(C)(C)C[C@H]1C1=CC[C@@H]3[C@@]4(C)C[C@@H](O)[C@H](O)C(C)(C)[C@@H]4CC[C@@]3(C)[C@]1(C)CC2 [MASLINIC ACID METHYL ESTER] | > 50 µM |  |  | > 50 µM |  |  | 
CC1(C)CC[C@]2(C(=O)OCc3ccc(Cl)cc3)CC[C@]3(C)C(=CC[C@@H]4[C@@]5(C)C[C@@H](O)[C@H](O)C(C)(C)[C@@H]5CC[C@]43C)[C@@H]2C1 | > 30 µM |  |  | > 30 µM |  |  | 
COC(=O)[C@]12CCC(C)(C)C[C@H]1C1=CC[C@@H]3[C@@]4(C)C[C@@H](OS(N)(=O)=O)[C@H](O)C(C)(C)[C@@H]4CC[C@@]3(C)[C@]1(C)CC2 | > 40 µM |  |  | > 40 µM |  |  | 
COC(=O)[C@]12CCC(C)(C)C[C@H]1C1=CC[C@@H]3[C@@]4(C)C[C@@H](O)[C@H](OS(N)(=O)=O)C(C)(C)[C@@H]4CC[C@@]3(C)[C@]1(C)CC2 | > 20 µM | 38.6 µM | 21.3 µM | 20.5 µM |  |  | 
CC1(C)CC[C@]2(C(=O)NCc3ccccc3)CC[C@]3(C)C(=CC[C@@H]4[C@@]5(C)C[C@H](OC(=O)CCl)[C@H](OC(=O)CCl)C(C)(C)[C@@H]5CC[C@]43C)[C@@H]2C1 |  |  | 15.3 µM | 6.25 µM |  |  | 
C=CCOC(=O)[C@]12CCC(C)(C)C[C@H]1C1=CC[C@@H]3[C@@]4(C)C[C@@H](O)[C@H](O)C(C)(C)[C@@H]4CC[C@@]3(C)[C@]1(C)CC2 | > 30 µM |  |  | > 30 µM |  |  | 
CC1(C)CC[C@]2(C(=O)OCCCO)CC[C@]3(C)C(=CC[C@@H]4[C@@]5(C)C[C@@H](O)[C@H](O)C(C)(C)[C@@H]5CC[C@]43C)[C@@H]2C1 | > 10 µM | 13.7 µM | 13.8 µM | 20.1 µM |  |  | 

Compound | Ki (Cholinesterase; read-out: Ki) | Kiuc [1] | IC50 (Acetylcholinesterase) | Ki (Acetylcholinesterase; read-out: Ki) | IC50 (Cholinesterase) | Ki (Cholinesterase) | Ki (Acetylcholinesterase)
CC1(C)CC[C@]2(C(=O)OCCCCl)CC[C@]3(C)C(=CC[C@@H]4[C@@]5(C)C[C@@H](O)[C@H](O)C(C)(C)[C@@H]5CC[C@]43C)[C@@H]2C1 | > 6 µM | 3.45 µM | 4.07 µM | 8.76 µM |  |  | 
CC(=O)O[C@H]1C[C@]2(C)[C@H]3CC=C4[C@@H]5CC(C)(C)CC[C@]5(C(=O)NCc5ccccc5)CC[C@@]4(C)[C@]3(C)CC[C@H]2C(C)(C)[C@H]1OC(C)=O |  |  |  | > 10 µM |  |  | 
CC1(C)CC[C@]2(C(=O)OCCO)CC[C@]3(C)C(=CC[C@@H]4[C@@]5(C)C[C@@H](O)[C@H](O)C(C)(C)[C@@H]5CC[C@]43C)[C@@H]2C1 | > 100 µM |  |  | > 100 µM |  |  | 
CCNC(=O)[C@]12CCC(C)(C)C[C@H]1C1=CC[C@@H]3[C@@]4(C)C[C@@H](OC(C)=O)[C@H](OC(C)=O)C(C)(C)[C@@H]4CC[C@@]3(C)[C@]1(C)CC2 | > 14 µM |  |  | > 14 µM |  |  | 
CCCCCCCCCCCCOC(=O)[C@]12CCC(C)(C)C[C@H]1C1=CC[C@@H]3[C@@]4(C)C[C@@H](O)[C@H](O)C(C)(C)[C@@H]4CC[C@@]3(C)[C@]1(C)CC2 |  |  |  |  |  | ND(Insoluble) | ND(Insoluble)
CCCNC(=O)[C@]12CCC(C)(C)C[C@H]1C1=CC[C@@H]3[C@@]4(C)C[C@@H](OC(C)=O)[C@H](OC(C)=O)C(C)(C)[C@@H]4CC[C@@]3(C)[C@]1(C)CC2 | > 6 µM |  |  | > 6 µM |  |  | 
CC1(C)CC[C@]2(C(=O)NCc3ccccc3)CC[C@]3(C)C(=CC[C@@H]4[C@@]5(C)C[C@@H](O)[C@H](O)C(C)(C)[C@@H]5CC[C@]43C)[C@@H]2C1 |  |  |  | > 10 µM |  |  | 
CC(=O)O[C@@H]1C[C@]2(C)[C@H]3CC=C4[C@@H]5CC(C)(C)CC[C@]5(C(N)=O)CC[C@@]4(C)[C@]3(C)CC[C@H]2C(C)(C)[C@H]1OC(C)=O | > 20 µM |  |  | > 20 µM |  |  | 
CC1(C)CC[C@]2(C(=O)NCc3ccccc3)CC[C@]3(C)C(=CC[C@@H]4[C@@]5(C)C[C@@H](OC(=O)CCl)[C@H](OC(=O)CCl)C(C)(C)[C@@H]5CC[C@]43C)[C@@H]2C1 |  |  | 20 µM | 25.1 µM |  |  | 
C#CCNC(=O)[C@]12CCC(C)(C)C[C@H]1C1=CC[C@@H]3[C@@]4(C)C[C@@H](OC(C)=O)[C@H](OC(C)=O)C(C)(C)[C@@H]4CC[C@@]3(C)[C@]1(C)CC2 | > 14 µM |  | 15.1 µM | 8.14 µM |  |  | 
C#CCOC(=O)[C@]12CCC(C)(C)C[C@H]1C1=CC[C@@H]3[C@@]4(C)C[C@@H](O)[C@H](O)C(C)(C)[C@@H]4CC[C@@]3(C)[C@]1(C)CC2 | > 10 µM |  |  | > 10 µM |  |  | 
CC(=O)O[C@@H]1C[C@]2(C)[C@H]3CC=C4[C@@H]5CC(C)(C)CC[C@]5(C(=O)NCc5ccccc5)CC[C@@]4(C)[C@]3(C)CC[C@H]2C(C)(C)[C@H]1OC(C)=O |  | 39.4 µM | 29.4 µM | 16.2 µM |  |  | 
C=CCCOC(=O)[C@]12CCC(C)(C)C[C@H]1C1=CC[C@@H]3[C@@]4(C)C[C@@H](O)[C@H](O)C(C)(C)[C@@H]4CC[C@@]3(C)[C@]1(C)CC2 | > 10 µM | 11.5 µM | 6.25 µM | 3.31 µM |  |  | 
CC1(C)CC[C@@]2(C(=O)OCc3ccc([N+](=O)[O-])cc3)CC[C@@]3(C)C(=CC[C@H]4[C@]5(C)C[C@H](O)[C@@H](O)C(C)(C)[C@H]5CC[C@@]43C)[C@H]2C1 (single isomer, unassigned) | > 4 µM | 7.22 µM | 7.41 µM | 6.14 µM |  |  | 
CC1(C)CC[C@]2(C(=O)OCCCCBr)CC[C@]3(C)C(=CC[C@@H]4[C@@]5(C)C[C@@H](O)[C@H](O)C(C)(C)[C@@H]5CC[C@]43C)[C@@H]2C1 | > 10 µM |  |  | > 10 µM |  |  | 
CCOC(=O)[C@]12CCC(C)(C)C[C@H]1C1=CC[C@@H]3[C@@]4(C)C[C@@H](O)[C@H](O)C(C)(C)[C@@H]4CC[C@@]3(C)[C@]1(C)CC2 | > 14 µM | 4.67 µM | 4.68 µM | 3.49 µM |  |  | 
CC1(C)CC[C@]2(C(=O)OCc3cccc(Cl)c3)CC[C@]3(C)C(=CC[C@@H]4[C@@]5(C)C[C@@H](O)[C@H](O)C(C)(C)[C@@H]5CC[C@]43C)[C@@H]2C1 | > 10 µM |  |  | > 10 µM |  |  | 
CC1(C)CC[C@]2(C(=O)OCCC#CCl)CC[C@]3(C)C(=CC[C@@H]4[C@@]5(C)C[C@@H](O)[C@H](O)C(C)(C)[C@@H]5CC[C@]43C)[C@@H]2C1 | > 6 µM | 14.8 µM | 6.57 µM | 5.71 µM |  |  | 
C=CCNC(=O)[C@]12CCC(C)(C)C[C@H]1C1=CC[C@@H]3[C@@]4(C)C[C@@H](OC(C)=O)[C@H](OC(C)=O)C(C)(C)[C@@H]4CC[C@@]3(C)[C@]1(C)CC2 | > 20 µM |  |  | > 20 µM |  |  | 
CC1(C)CC[C@]2(C(=O)OCC3CCCCC3)CC[C@]3(C)C(=CC[C@@H]4[C@@]5(C)C[C@@H](O)[C@H](O)C(C)(C)[C@@H]5CC[C@]43C)[C@@H]2C1 | > 14 µM | 2.67 µM | 3.87 µM | 10 µM |  |  | 

Reference: ChEMBL document CHEMBL3779826, “Converting maslinic acid into an effective inhibitor of acylcholinesterases” (Eur J Med Chem, 2015)
